In ChEMBL document CHEMBL1944577, “Synthesis, evaluation and docking studies on 3-alkoxy-4-methanesulfonamido acetophenone derivatives as non ulcerogenic anti-inflammatory agents” (Eur J Med Chem, 2012):

Assays:
Rattus norvegicus [1] = assay: Antiinflammatory activity in Wistar rat assessed as inhibition of carrageenan-induced paw oedema at 100 mg/kg, po dosed 30 mins after carrageenan challenge measured after 5 hrs by plethysmograph analysis relative to control; format: functional
Method in brief: (§1)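 Wistar rats (150–200 g, either sex) in groups of six. Carrageenan 1% w/v in saline, 0.1 ml, injected into the plantar left hind paw. Compound was given p.o. 30 min later as a suspension in 0.5% w/v CMC; controls received CMC. Paw volume was read by mercury-displacement plethysmograph at 0–5 h. % reduction = (1 − Vt/Vc)×100 versus control, at 5 h.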

Rattus norvegicus [2] = assay: Ulcerogenicity in Wistar rat assessed as lesion score at 100 mg/kg, po after 6 hrs; format: toxicity, organism-based; design: dose 100 mg/kg, route oral; conditions: in vivo
Method in brief: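 Wistar rats of either sex (150–200 g, n = 6) were dosed orally and killed by cervical dislocation 6 h later. Stomachs were inflated with 2% formalin, fixed 10 min, and opened along the greater curvature. Lesions were examined under a dissecting microscope (10x grid). Longest lesion diameters were summed per animal as the lesion score (mm), then averaged per group.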

Rattus norvegicus [3] = assay: Antiinflammatory activity in po dosed Wistar rat assessed as inhibition of carrageenan-induced paw oedema compound administered 30 mins after carrageenan challenge measured after 5 hrs by plethysmograph analysis; format: functional
Method in brief: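 Carrageenan paw edema in Wistar rats (150–200 g, either sex, n = 6 per group): 0.1 ml 1% w/v carrageenan injected into the left plantar region. Compounds were suspended in 0.5% w/v CMC and dosed orally 30 min post-challenge at three graded doses. Plethysmographic (mercury displacement) paw volume was read to 5 h. ED50 was derived from the three-dose responses.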

Rattus norvegicus [4] = assay: Antiinflammatory activity in Wistar rat assessed as inhibition of carrageenan-induced paw oedema at 10 mg/kg, po dosed 30 mins after carrageenan challenge measured after 5 hrs by plethysmograph analysis relative to control; format: functional; method in brief: as §1
Rattus norvegicus [5] = assay: Antiinflammatory activity in Wistar rat assessed as inhibition of carrageenan-induced paw oedema at 30 mg/kg, po dosed 30 mins after carrageenan challenge measured after 5 hrs by plethysmograph analysis relative to control; format: functional; method in brief: as §1

Work on `CCCCOc1cc(C(C)=O)ccc1NS(C)(=O)=O` yielded an inhibition in vivo at 100 mg/kg (Rattus norvegicus [1]) of 72.7%, a UI (Rattus norvegicus [2]) of 5 mm and an ED50 (Rattus norvegicus [3]) of 2 mg/kg.
For `CCCCCOc1cc(C(C)=O)ccc1NS(C)(=O)=O`, the inhibition in vivo at 100 mg/kg (Rattus norvegicus [1]) was 59.6%, the UI (Rattus norvegicus [2]) was 4 mm and the ED50 (Rattus norvegicus [3]) was 8.18 mg/kg.
With `CCCCCCOc1cc(C(C)=O)ccc1NS(C)(=O)=O` the inhibition in vivo at 100 mg/kg (Rattus norvegicus [1]) was 76.8%, the UI (Rattus norvegicus [2]) was 4 mm and the ED50 (Rattus norvegicus [3]) was 2.3 mg/kg.
`CC(=O)c1ccc(NS(C)(=O)=O)c(OC2CCCCC2)c1` was tested, and the inhibition in vivo at 100 mg/kg (Rattus norvegicus [1]) was 73.7%, the UI (Rattus norvegicus [2]) was 3 mm and the ED50 (Rattus norvegicus [3]) was 2.23 mg/kg.
`CCCCOc1cc(C(C)=O)ccc1N` gave an inhibition in vivo at 100 mg/kg (Rattus norvegicus [1]) of 13.8% and a UI (Rattus norvegicus [2]) of 2 mm.
With `CCCCCOc1cc(C(C)=O)ccc1N` the inhibition in vivo at 100 mg/kg (Rattus norvegicus [1]) was 9.88% and the UI (Rattus norvegicus [2]) was 2 mm.
For `CCCCCCOc1cc(C(C)=O)ccc1N`, the inhibition in vivo at 100 mg/kg (Rattus norvegicus [1]) was 14.1% and the UI (Rattus norvegicus [2]) was 3 mm.
In the case of `CC(=O)c1ccc(N)c(OC2CCCCC2)c1`, the inhibition in vivo at 100 mg/kg (Rattus norvegicus [1]) is reported as 19% and the UI (Rattus norvegicus [2]) is reported as 3 mm.
`COc1ccc2c(c1)c(CC(=O)O)c(C)n2C(=O)c1ccc(Cl)cc1` [INDOMETHACIN] showed an inhibition in vivo at 10 mg/kg (Rattus norvegicus [4]) of 79.7%, a UI (Rattus norvegicus [2]) of 22.3 mm and an ED50 (Rattus norvegicus [3]) of 2 mg/kg.
Compound `CS(=O)(=O)c1ccc(C2=C(c3ccccc3)C(=O)OC2)cc1` [ROFECOXIB] has an inhibition in vivo at 30 mg/kg (Rattus norvegicus [5]) of 81.8%, a UI (Rattus norvegicus [2]) of 3 mm and an ED50 (Rattus norvegicus [3]) of 2.5 mg/kg.
